Reference: ChEMBL document CHEMBL4049446 (J Med Chem, 2017)

How the values were obtained:
[1] = Inhibition of HIV1 protease expressed in Escherichia coli using 2-aminobenzoyl-Thr-Ile-Nle-Phe(p-N02)-Gln-Arg-NH as substrate preincubated for 5 to 10 mins followed by substrate addition measured after 1 hr by fluorescence assay; set-up: species or system Human immunodeficiency virus 1
[2] = tested on: Human immunodeficiency virus 1; experiment: Antiviral activity against HIV1 Lai infected in human MT2 cells; type: functional, cell-based; settings: Human immunodeficiency virus 1, M:B_Lai
[3] = tested on: Human immunodeficiency virus 1; experiment: Antiviral activity against atazanavir-resistant HIV1 NL4-3 harboring protease L23I/E34Q/K43I/M46I/I50L/G51A/L63P/A71V/V82A/T91A mutant infected in human MT4 cells assessed as reduction in p24 Gag protein production after 7 days by chemiluminescent enzyme immunoassay; type: functional, cell-based; settings: Human immunodeficiency virus 1, NL4-3, MT4, 168 h
Summary of the method: (§1)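 Variants are HIV-1 NL4-3 selected in vitro under protease inhibitors: APV, ATV, IDV, LPV, NFV and SQV at 5 µM, TPV at 15 µM. Assays run in triplicate; IC50 given as mean ± 1 standard deviation from three independent experiments.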

[4] = tested on: Human immunodeficiency virus 1; experiment: Ratio of IC50 for atazanavir-resistant HIV1 NL4-3 harboring protease L23I/E34Q/K43I/M46I/I50L/G51A/L63P/A71V/V82A/T91A mutant infected in human MT4 cells to IC50 for wild type HIV1 NL4.3 infected in human MT4 cells; type: functional
Summary of the method: (§2)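 Fold change is the IC50 against each resistant variant divided by the IC50 against wild-type HIV-1 NL4-3, measured in the same triplicate antiviral assays (three independent experiments).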

[5] = tested on: Human immunodeficiency virus 1; experiment: Antiviral activity against amprenavir-resistant HIV1 NL4-3 harboring protease L10F/V32I/L33F/M46L/I54M/A71V mutant infected in human MT4 cells assessed as reduction in p24 Gag protein production after 7 days by chemiluminescent enzyme immunoassay; type: functional, cell-based; settings: Human immunodeficiency virus 1, NL4-3, MT4, 168 h; summary of the method: as §1
[6] = tested on: Human immunodeficiency virus 1; experiment: (§3) Antiviral activity against darunavir-resistant HIV1 derived from 20 passages harboring protease L10I/I15V/K20R/L24I/V32I/M36I/M46L/L63P/V82A/L89M mutant infected in human MT4 cells assessed as reduction in p24 Gag protein production after 7 days by chemiluminescent enzyme immunoassay; type: functional, cell-based; settings: Human immunodeficiency virus 1, MT4, 168 h
Summary of the method: (§4)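 MT-4 cells (1×10^4) exposed to 50 TCID50 of wild-type HIV-1 NL4-3 or DRV-selected variants (20, 30 or 51 passages) and cultured with various inhibitor concentrations. IC50 read by p24 assay. Run in triplicate; mean ± 1 standard deviation from three independent experiments.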

[7] = tested on: Human immunodeficiency virus 1; experiment: Ratio of IC50 for amprenavir-resistant HIV1 NL4-3 harboring protease L10F/V32I/L33F/M46L/I54M/A71V mutant infected in human MT4 cells to IC50 for wild type HIV1 NL4.3 infected in human MT4 cells; type: functional; summary of the method: as §2
[8] = tested on: Human immunodeficiency virus 1; experiment: Antiviral activity against wild type HIV1 NL4-3 infected in human MT4 cells assessed as reduction in p24 Gag protein production after 7 days by chemiluminescent enzyme immunoassay; type: functional, cell-based; settings: Human immunodeficiency virus 1, NL4-3, MT4, 168 h
[9] = tested on: Human immunodeficiency virus 1; experiment: Ratio of IC50 for saquinavir-resistant HIV1 NL4-3 harboring protease L10I/N37D/G48V/I54V/L63P/G73C/I84V/L90M mutant infected in human MT4 cells to IC50 for wild type HIV1 NL4.3 infected in human MT4 cells; type: functional; summary of the method: as §2
[10] = tested on: Human immunodeficiency virus 1; experiment: Antiviral activity against nelfinavir-resistant HIV1 NL4-3 harboring protease L10F/K20T/D30N/K45I/A71V/V77I mutant infected in human MT4 cells assessed as reduction in p24 Gag protein production after 7 days by chemiluminescent enzyme immunoassay; type: functional, cell-based; settings: Human immunodeficiency virus 1, NL4-3, MT4, 168 h; summary of the method: as §1
[11] = tested on: Human immunodeficiency virus 1; experiment: Antiviral activity against saquinavir-resistant HIV1 NL4-3 harboring protease L10I/N37D/G48V/I54V/L63P/G73C/I84V/L90M mutant infected in human MT4 cells assessed as reduction in p24 Gag protein production after 7 days by chemiluminescent enzyme immunoassay; type: functional, cell-based; settings: Human immunodeficiency virus 1, NL4-3, MT4, 168 h; summary of the method: as §1
[12] = tested on: Human immunodeficiency virus 1; experiment: Ratio of IC50 for nelfinavir-resistant HIV1 NL4-3 harboring protease L10F/K20T/D30N/K45I/A71V/V77I mutant infected in human MT4 cells to IC50 for wild type HIV1 NL4.3 infected in human MT4 cells; type: functional; summary of the method: as §2
[13] = tested on: Human immunodeficiency virus 1; experiment: as §3, with “51” for “20”, “L10I/I15V/K20R/L24I/V32I/L33F/M36I/M46L/I54M/L63P/K70Q/V82I/I84V/L89M” for “L10I/I15V/K20R/L24I/V32I/M36I/M46L/L63P/V82A/L89M”; type: functional, cell-based; settings: Human immunodeficiency virus 1, MT4, 168 h
[14] = tested on: Human immunodeficiency virus 1; experiment: Ratio of IC50 for tipranavir-resistant HIV1 NL4-3 harboring protease L10I/L33I/M36I/M46I/I54V/K55R/I62V/L63P/A71V/G73S/V82T/L90M/I93L mutant infected in human MT4 cells to IC50 for wild type HIV1 NL4.3 infected in human MT4 cells; type: functional; summary of the method: as §2
[15] = tested on: Human immunodeficiency virus 1; experiment: Ratio of IC50 for darunavir-resistant HIV1 derived from 30 passages harboring protease L10I/I15V/K20R/L24I/V32I/M36I/M46L/L63P/K70R/V82A/I84V/L89M mutant infected in human MT4 cells to IC50 for wild type HIV1 NL4.3 infected in human MT4 cells; type: functional; summary of the method: as §2
[16] = tested on: Human immunodeficiency virus 1; experiment: Antiviral activity against indinavir-resistant HIV1 NL4-3 harboring protease L10F/L24I/M46I/I54V/L63P/A71V/G73S/V82T mutant infected in human MT4 cells assessed as reduction in p24 Gag protein production after 7 days by chemiluminescent enzyme immunoassay; type: functional, cell-based; settings: Human immunodeficiency virus 1, NL4-3, MT4, 168 h; summary of the method: as §1
[17] = tested on: Human immunodeficiency virus 1; experiment: Ratio of IC50 for darunavir-resistant HIV1 derived from 20 passages harboring protease L10I/I15V/K20R/L24I/V32I/M36I/M46L/L63P/V82A/L89M mutant infected in human MT4 cells to IC50 for wild type HIV1 NL4.3 infected in human MT4 cells; type: functional; summary of the method: as §2
[18] = tested on: Human immunodeficiency virus 1; experiment: Antiviral activity against darunavir-resistant HIV1 derived from 30 passages harboring protease L10I/I15V/K20R/L24I/V32I/M36I/M46L/L63P/K70R/V82A/I84V/L89M mutant infected in human MT4 cells assessed as reduction in p24 Gag protein production after 7 days by chemiluminescent enzyme immunoassay; type: functional, cell-based; settings: Human immunodeficiency virus 1, MT4, 168 h; summary of the method: as §4
[19] = tested on: Human immunodeficiency virus 1; experiment: Antiviral activity against tipranavir-resistant HIV1 NL4-3 harboring protease L10I/L33I/M36I/M46I/I54V/K55R/I62V/L63P/A71V/G73S/V82T/L90M/I93L mutant infected in human MT4 cells assessed as reduction in p24 Gag protein production after 7 days by chemiluminescent enzyme immunoassay; type: functional, cell-based; settings: Human immunodeficiency virus 1, NL4-3, MT4, 168 h; summary of the method: as §1
[20] = tested on: Human immunodeficiency virus 1; experiment: Ratio of IC50 for darunavir-resistant HIV1 derived from 51 passages harboring protease L10I/I15V/K20R/L24I/V32I/L33F/M36I/M46L/I54M/L63P/K70Q/V82I/I84V/L89M mutant infected in human MT4 cells to IC50 for wild type HIV1 NL4.3 infected in human MT4 cells; type: functional; summary of the method: as §2
[21] = tested on: Human immunodeficiency virus 1; experiment: Ratio of IC50 for indinavir-resistant HIV1 NL4-3 harboring protease L10F/L24I/M46I/I54V/L63P/A71V/G73S/V82T mutant infected in human MT4 cells to IC50 for wild type HIV1 NL4.3 infected in human MT4 cells; type: functional; summary of the method: as §2
[22] = tested on: Human immunodeficiency virus 1; experiment: Antiviral activity against lopinavir-resistant HIV1 NL4-3 harboring protease L10F/V32I/M46I/I47A/A71V/I84V mutant infected in human MT4 cells assessed as reduction in p24 Gag protein production after 7 days by chemiluminescent enzyme immunoassay; type: functional, cell-based; settings: Human immunodeficiency virus 1, NL4-3, MT4, 168 h; summary of the method: as §1
[23] = tested on: Human immunodeficiency virus 1; experiment: Ratio of IC50 for lopinavir-resistant HIV1 NL4-3 harboring protease L10F/V32I/M46I/I47A/A71V/I84V mutant infected in human MT4 cells to IC50 for wild type HIV1 NL4.3 infected in human MT4 cells; type: functional; summary of the method: as §2

SMILES | Ki [1] | IC50 [2] | IC50 [3] | Ratio IC50 [4] | IC50 [5] | IC50 [6] | Ratio IC50 [7] | IC50 [8] | Ratio IC50 [9] | IC50 [10] | IC50 [11] | Ratio IC50 [12] | IC50 [13] | Ratio IC50 [14] | Ratio IC50 [15] | IC50 [16] | Ratio IC50 [17] | IC50 [18] | IC50 [19] | Ratio IC50 [20] | further results
COc1ccc(S(=O)(=O)N(CC(C)C)C[C@@H](O)[C@H](Cc2ccccc2)NC(=O)O[C@H]2C3CO[C@H]4OCC2C4C3)cc1 (some centres not stated) | 0.014 nM | 2.7 nM | – | – | – | – | – | – | – | – | – | – | – | – | – | – | – | – | – | – | –
CC(C)(C)NC(=O)[C@@H]1C[C@@H]2CCCC[C@@H]2CN1C[C@@H](O)[C@H](Cc1ccccc1)NC(=O)[C@H](CC(N)=O)NC(=O)c1ccc2ccccc2n1 | – | 21 nM | – | – | – | – | – | – | – | – | – | – | – | – | – | – | – | – | – | – | –
Cc1cccc(C)c1OCC(=O)N[C@@H](Cc1ccccc1)[C@@H](O)C[C@H](Cc1ccccc1)NC(=O)[C@H](C(C)C)N1CCCNC1=O [LOPINAVIR] | – | – | 330 nM | 17 | 310 nM | > 1000 nM | 16 | 20 nM | >50 | 42 nM | > 1000 nM | 2 | > 1000 nM | >50 | >50 | 170 nM | >50 | > 1000 nM | > 1000 nM | >50 | Ratio IC50 [21]: 9; IC50 [22]: > 1000 nM; Ratio IC50 [23]: >50
CC(C)CN(C[C@@H](O)[C@H](Cc1ccccc1)NC(=O)O[C@H]1C2CO[C@H]3OCC1C3C2)S(=O)(=O)c1ccc(N)cc1 (some centres not stated) | 0.013 nM | 2.8 nM | – | – | – | 30 nM | – | 3.3 nM | – | – | – | – | > 1000 nM | – | 103 | – | 9 | 340 nM | – | >303 | –
COC(=O)N[C@H](C(=O)N[C@@H](Cc1ccccc1)[C@@H](O)CN(Cc1ccc(-c2ccccn2)cc1)NC(=O)[C@@H](NC(=O)OC)C(C)(C)C)C(C)(C)C [ATAZANAVIR] | – | – | > 1000 nM | >238 | 3.8 nM | – | 0.9 | 4.2 nM | 121 | 17 nM | 510 nM | 4 | – | >238 | – | 62 nM | – | – | > 1000 nM | – | Ratio IC50 [21]: 15; IC50 [22]: 45 nM; Ratio IC50 [23]: 11
COc1ccc(S(=O)(=O)N(CC(C)C)C[C@@H](O)[C@H](Cc2ccccc2)NC(=O)O[C@@H]2C3CO[C@H]4OCC2C4C3)cc1 (some centres not stated) | 10.8 nM | > 1000 nM | – | – | – | – | – | – | – | – | – | – | – | – | – | – | – | – | – | – | –
CC(C)CN(C[C@@H](O)[C@H](Cc1ccccc1)NC(=O)O[C@H]1CO[C@H]2OCC[C@H]21)S(=O)(=O)c1ccc2nc(NC3CC3)sc2c1 | 0.01 nM | 1.9 nM | – | – | – | 7.7 nM | – | 2 nM | – | – | – | – | 480 nM | – | 15 | – | 4 | 30 nM | – | 240 | –
CC(C)CN(C[C@@H](O)[C@H](Cc1ccccc1)NC(=O)O[C@H]1C2CO[C@H]3OCC1C3C2)S(=O)(=O)c1ccc2nc(NC3CC3)sc2c1 (some centres not stated) | 0.04 nM | 0.26 nM | 0.19 nM | 0.5 | 0.27 nM | 0.17 nM | 0.7 | 0.39 nM | 0.08 | 0.028 nM | 0.03 nM | 0.07 | 35 nM | 0.15 | 5 | 0.012 nM | 0.4 | 1.8 nM | 0.057 nM | 90 | Ratio IC50 [21]: 0.03; IC50 [22]: 0.0026 nM; Ratio IC50 [23]: 0.007
